SENP1 inh = human SENP1 catalytic domain inhibitors, primary screen, biochemical, FRET, uHTS; recombinant SENP1 catalytic domain, CyPet-SUMO1-YPet FRET cleavage; inhibition, % at 10 µM; 0.21% of 360,000 active;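 active = inhibition at least 30% at 10 µM, raw YFP signal under a set limit, fluorescence ratio 0.5 to 1.5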;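 note: 0% = enzyme with DMSO and 100% = no enzyme wells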
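material = recombinant human SENP1 catalytic domain, His6-tagged | quantity = 20 pM enzyme | reagent = 25 nM SUMO1 FRET substrate | compound dosing = 10 µM single point, 0.5% DMSO | timing = 50 min enzyme reaction, room temperature, light-protected | detection = FRET, CFP and YFP emission | control set = no-enzyme low, enzyme-DMSO high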
SENP6 block = SENP6 protease inhibitors, primary screen, biochemical, luminescence, uHTS. Sentrin-specific protease 6 (Homo sapiens), Q9GZR1. inhibition, % at 10 µM. Recombinant SENP6 catalytic domain, aminoluciferin luminescence. 1.8% of 330,000 active;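 active = inhibition above about 50% at the single tested dose, limit read from the data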;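 note: plate controls were DMSO wells with enzyme for no effect and DMSO wells lacking enzyme for full effect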
SENP8 block-1 = human SENP8 protease inhibitors, primary screen, biochemical, fluorescence, Nedd8 protein substrate, uHTS | Sentrin-specific protease 8 (Homo sapiens), Q96LD8 | 0.64% of 360,000 active | inhibition, % at 20 µM | recombinant SENP8; in the data active = inhibition mostly above about 40%, no sharp cut-off; inactive = mostly below about 27%
Target sequence (Q96LD8 whole entry, looked up): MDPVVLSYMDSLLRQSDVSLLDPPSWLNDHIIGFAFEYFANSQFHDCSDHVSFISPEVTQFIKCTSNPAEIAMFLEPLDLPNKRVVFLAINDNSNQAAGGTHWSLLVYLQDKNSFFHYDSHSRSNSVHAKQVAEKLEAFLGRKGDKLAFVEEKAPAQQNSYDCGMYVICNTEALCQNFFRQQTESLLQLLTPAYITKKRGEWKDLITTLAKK
SENP8 block-2 = SENP8 protease inhibitors, primary screen, biochemical, luminescence; Sentrin-specific protease 8 (Homo sapiens), Q96LD8; purified SENP8, Z-RLRGG-aminoluciferin cleavage; inhibition, % at 10 µM; 1.2% of 330,000 active; in the data active = inhibition above about 50%
SENP7 inh = SENP7 protease inhibitors, primary screen, biochemical, luminescence, uHTS. Sentrin-specific protease 7 (Homo sapiens), Q9BQF6. recombinant SENP7, Z-RLRGG-aminoluciferin luminescence, 40 min. 1.5% of 330,000 active. inhibition, % at 5 µM. AID 434973, 2010;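 active = inhibition above about 50% at the single test dose, limit read from the data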;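 note: plate controls were DMSO with enzyme for no effect and no enzyme buffer wells for full effect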
SENP8 confirm = SENP8 protease inhibitors, retest, confirmation, biochemical, luminescence, single concentration. shares compounds with SENP7 inh. Recombinant SENP8, Z-RLRGG-aminoluciferin luminescence, 60 min. inhibition, % at 12.5 µM. 40% of 6,200 active. AID 488912, 2010;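 active = mean inhibition across replicates above about 50%, limit read from the data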
SENP6 conf = SENP6 protease inhibitors, confirmation, biochemical, luminescence, single concentration; shares compounds with SENP7 inh; recombinant SENP6, Z-RLRGG-aminoluciferin luminescence; inhibition, % at 12.5 µM; 58% of 6,200 active; AID 488915, 2010
SENP7 confirm = SENP7 protease inhibitors, retest, confirmation, biochemical, luminescence, single concentration. inhibition, % at 12.5 µM. recombinant SENP7, Z-RLRGG-aminoluciferin luminescence, 40 min. 69% of 6,200 active. shares compounds with SENP7 inh
Casp3 SENP sel = caspase-3 protease inhibitors, confirmation, selectivity assay for SENP inhibitor project, biochemical, single concentration. shares compounds with SENP7 inh. purified caspase-3, Z-DEVD-aminoluciferin luminescence, 60 min. inhibition, % at 12.5 µM. 60% of 6,200 active. AID 488918, 2010;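 active = mean inhibition above about 50%, limit read from the data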;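 note: plate controls were enzyme with DMSO for no effect and wells without caspase-3 for full effect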
Target sequence (P42574 28-227 limits assumed): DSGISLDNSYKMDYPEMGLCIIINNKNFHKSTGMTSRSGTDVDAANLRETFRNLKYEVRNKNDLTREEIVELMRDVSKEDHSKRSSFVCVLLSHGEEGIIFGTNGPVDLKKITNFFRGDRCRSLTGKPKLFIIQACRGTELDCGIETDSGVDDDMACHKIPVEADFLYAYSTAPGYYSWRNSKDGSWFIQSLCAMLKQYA
Luc interf = counter-screen for SENP inhibitors: luminescence interference. shares compounds with SENP7 inh. Pre-incubated SENP8/Z-RLRGG-aminoluciferin, luciferase luminescence interference. inhibition, % at 12.5 µM. 39% of 6,200 active;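 active = mean inhibition above about 50% when retested at one dose, limit read from the data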;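 note: plate controls were DMSO wells with completed reaction for no effect and substrate without enzyme for full effect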
* hit, by the source's call; · = not tested or not shown. Shown are actives, neighbours in structure and some others; about 2.5% of the full set was active somewhere.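 Rule for the calls, unless noted: active = mean inhibition above about 50% in the one-dose retest (limit read from the data); inactive = the rest.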

SMILES	SENP1 inh	SENP6 block	SENP8 block-1	SENP8 block-2	SENP7 inh	SENP8 confirm	SENP6 conf	SENP7 confirm	Casp3 SENP sel	Luc interf
O/N=C/c1ccc(OCc2ccccc2)c(Cl)c1	3	86*	7	64*	59*	8	72*	90*	41	76*
NCCn1c(-c2ccccc2)cc(C(=O)O)c1-c1ccccc1F	-1	-9	-4	0	0	·	·	·	·	·
Clc1cccc(-c2nnc(-c3ccccc3)o2)c1	0	95*	5	92*	94*	93*	97*	102*	94*	94*
CCN1C(=O)[C@H]2[C@@H](c3ccc(C(F)(F)F)cc3)N[C@]3(CCCN(Cc4ccc(C)cc4)C3=O)[C@H]2C1=O	0	·	13	·	·	·	·	·	·	·
CCOc1ccc(NC(=O)Nc2ccccc2C(N)=O)cc1	3	98*	11	91*	100*	95*	97*	102*	98*	32
Cc1oc2ccc(OCc3cccc(Cl)c3)cc2c1C(=O)O	-1	75*	20	71*	9	-3	16	26	14	36
C#Cc1ccc2c(c1)COc1c3ccccc3nn1-2	4	96*	-2	93*	72*	76*	96*	101*	92*	52*
CCCCCCSc1ccc([C@H]2N[C@@](C)(C(=O)OC)[C@H]3C(=O)N(C)C(=O)[C@@H]23)cc1	1	-21	-23	-10	-3	·	·	·	·	·
COc1ccc2nc3cccc(OC)c3nc2c1	-13	73*	16	28	30	-6	-3	42	51*	0
CCC(=O)Nc1ccc(C(=O)COC(=O)CCN2C(=O)C3CC=CCC3C2=O)cc1 (centres undefined)	-14	-9	-14	-18	-6	·	·	·	·	·
COc1cc(OC)cc(C(=O)N=c2sc3ccccc3n2C)c1	2	0	-419	-7	51*	-2	3	2	12	10
c1ccc2oc(-c3ccc4nc[nH]c4c3)nc2c1	1	35	-305	25	60*	52*	50*	74*	57*	44
CCCC(=O)Nc1nc2ccc(OC)cc2s1	1	-6	9	2	2	·	·	·	·	·
Cc1ccccc1NC(=O)Nc1nc2ccc(S(C)(=O)=O)cc2s1	2	-12	0	-12	51*	-21	-16	-6	-8	-6
O=C(CSc1nnc(-c2cccnc2)n1Cc1ccco1)NCc1ccc2c(c1)OCO2	-11	-7	15	4	59*	-9	-6	-11	-1	2
O=C(O)c1ccc(-c2noc(-c3ccccc3C(F)(F)F)n2)cc1	0	82*	18	67*	4	5	29	43	38	46
Cc1cccc(C(=O)O[C@H]2[C@H](C)NS(=O)(=O)[C@H]3CC4C=C[C@]23O4)c1	1	2	10	-8	-7	·	·	·	·	·
Cc1noc(NS(=O)(=O)c2ccc(NC(=O)c3cnc4scc(C)n4c3=O)cc2)c1C	-2	67*	-20	46	18	39	38	69*	82*	49
CN(CC(=O)Nc1ccc(S(=O)(=O)N2CCCC2)cc1)CC(=O)Nc1cccc(F)c1	-1	-6	-1	2	5	·	·	·	·	·
O=C(COc1ccc(Cl)cc1)Nc1ncc([N+](=O)[O-])s1	-23	·	28	·	·	·	·	·	·	·
Fc1ccc(Oc2ccc3nnc(C(F)(F)F)n3n2)cc1	-2	-1	8	1	-4	·	·	·	·	·
COc1ccc(N/N=C(/N=Nc2nc(C)cc(=O)[nH]2)c2ccccc2)cc1	5	68*	19	36	35	13	11	25	48	29
O=C(Nc1ccn(Cc2ccccc2F)n1)c1ccc(COc2cccc(Br)c2)cc1	0	97*	13	88*	14	-24	90*	103*	56*	97*
O=C(Nc1ccc(Nc2ccccc2)cc1)Nc1ccccc1Cl	1	88*	-1	86*	85*	71*	89*	99*	56*	63*
CN(C(=O)COC(=O)/C=C/c1ccc(F)cc1)c1c(N)n(Cc2ccccc2)c(=O)[nH]c1=O	0	-3	12	-1	1	·	·	·	·	·
SMILES	SENP1 inh	SENP6 block	SENP8 block-1	SENP8 block-2	SENP7 inh	SENP8 confirm	SENP6 conf	SENP7 confirm	Casp3 SENP sel	Luc interf
CC1CCN(C(=O)c2cc3c(ccc4ccccc43)o2)CC1	-1	93*	8	89*	90*	89*	90*	98*	78*	76*
COCCCN1C(=O)C(CC(=O)NC2CCCC2)CC(C(=O)N2CCOCC2)=C1C (centres undefined)	1	·	15	·	·	·	·	·	·	·
Cc1cc(Cl)ccc1NC(=O)COC(=O)c1c(C)noc1C	3	4	6	-3	4	·	·	·	·	·
Nc1ccccc1-c1nnc(-c2ccc(-c3ccccc3)cc2)o1	-40	14	-272	77*	96*	8	10	16	51*	-4
O=C(N/N=C/c1c[nH]c2ccccc12)c1cc(Br)ccc1O	-4	-24	-216	1	-3	·	·	·	·	·
Clc1ccc2nc(-c3ccc(Br)s3)cn2c1	2	80*	-292	63*	5	14	69*	86*	49	15
CCSc1nnc(NC(=O)c2cccnc2Cl)s1	-2	26	6	-13	-2	·	·	·	·	·
CCOCC(=O)Nc1nc2ccc(OCC)cc2s1	1	71*	8	37	63*	56*	51*	81*	79*	62*
COc1oc(-c2ccccc2)nc1C(F)(F)F	1	7	-2	2	71*	-18	-6	-9	5	-4
COc1cccc(/C=N/NC(=O)c2cccs2)c1	-2	55*	1	34	62*	54*	50*	84*	71*	64*

Screening results from PubChem BioAssay.
